Experimental data: ChEMBL document CHEMBL1152641, “Effect of potential amine prodrugs of selective neuronal nitric oxide synthase inhibitors on blood-brain barrier penetration” (Bioorg Med Chem, 2009)

Experiments:
[1] = tested on: Brain; test: Drug level in mouse brain at […], ip; type: ADME, organism-based; details: in vivo, read-out: Drug uptake
Summary of the method: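 Mice were dosed i.p. with compound diluted in PBS to 1 mM, at 100 μL per 10 g, and sampled 10 min later. Brains were PBS-perfused through the left ventricle, removed, flash-frozen, homogenized in 2% formic acid water/acetonitrile (2:1) with internal standard, then cleaned by cation-exchange SPE. Quantified by positive-ESI LC-MS/MS against triplicate standard curves; μg/g converted to μM assuming density 1 g/mL; SEM.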

[2] = Ratio of drug level from brain to blood in mouse at 10 umol/kg, ip; type: ADME, tissue-based
[3] = tested on: Mus musculus; test: Plasma concentration in mouse at 10 umol/kg, ip; type: ADME, organism-based; details: in vivo
Summary of the method: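 Mice were given an i.p. injection of a 1 mM PBS solution (100 μL per 10 g) and sampled at 10 min. Heparinized blood was centrifuged and the plasma flash-frozen at −20 °C. Plasma plus internal standard was diluted in 2% acetic acid, cleaned by mixed-mode cation-exchange SPE, and quantified by positive-ESI LC-MS/MS (MRM) against triplicate standard curves; values as SEM.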

[4] = tested on: Plasma; test: Metabolic stability in mouse plasma after 40 mins by HPLC in presence of NADPH
[5] = Metabolic stability in rat liver microsomes assessed compound remaining after 40 mins by HPLC in presence of NADPH; type: ADME, Microsome; details: read-out: Stability
Summary of the method: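 Compound (10 μL of 300 μM stock) in PBS with NADPH regeneration solutions A/B was equilibrated at 37 °C. Rat liver microsomes were added and samples incubated for 0, 10, 20 or 40 min. Reactions were quenched with acetonitrile, chilled to 0 °C, centrifuged, dried and reconstituted in 2% formic acid. HPLC peak areas were normalized to t = 0; minaprine served as activity control.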

[6] = tested on: Brain; test: Metabolic stability in mouse brain homogenate assessed degradation by HPLC in presence of NADPH; type: ADME, tissue-based
Summary of the method: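 Three fresh mouse brains were each homogenized in PBS (pH 7.4) with NADPH regeneration buffers A and B, then pooled. Compound was added from a 200 μM stock and incubated at 37 °C for 0, 10, 20 and 40 min. Samples were heat-stopped at 95 °C for 1 min. HPLC UV read-out was at 310 or 260 nm depending on the compound. Peak-area ratio to internal standard was normalized to t = 0.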

[7] = tested on: Mus musculus; test: Toxicity in mouse at 3.7 mg/kg, ip; type: organism-based; set-up: dose 3.7 mg/kg, route intraperitoneal; details: in vivo
[8] = tested on: Plasma; test: Metabolic stability in mouse plasma assessed as half life in presence of NADPH; type: ADME, cell-free
Summary of the method: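 Fresh heparinized mouse plasma was supplemented with NADPH regenerating system (solutions A and B), and compound was added from a 200 μM stock. Incubation was at 37 °C, with samples taken at 0, 10, 20 and 40 min. Samples were quenched with acetonitrile plus internal standard, centrifuged, dried and run on HPLC. Compound/internal-standard ratio was normalized to the t = 0 ratio.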

[9] = tested on: Liver microsomes; test: Metabolic stability in rat liver microsomes assessed degradation by HPLC in presence of NADPH; type: ADME, Microsome
Summary of the method: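 Rat liver microsomes were added to PBS containing NADPH regeneration buffers A and B and compound (from a 300 μM stock), pre-equilibrated at 37 °C. Incubation was at 37 °C for 0, 10, 20 and 40 min. Samples were quenched with acetonitrile, chilled, centrifuged, dried and reconstituted in 2% formic acid for HPLC. Peak area was normalized to t = 0. Minaprine was run in parallel as a P450 activity control.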

Structure (SMILES) | concentration [1] | Kp [2] | concentration [3] | remaining at 40 min [5] | also measured
Cc1cc(N)nc(C[C@@H]2CNC[C@@H]2NCCNCCc2cccc(F)c2)c1 | 39 nM | 0.024 | 1600 nM |  | 
CC(OC(=O)N[C@@H](CCCNC(=N)N[N+](=O)[O-])CNc1ccccc1)OC(=O)C(C)(C)C (stereo partly specified) |  |  |  |  | Stability [4]: Unstable
Cc1cc(N)nc(C[C@@H]2CNC[C@@H]2OCCN=[N+]=[N-])c1 (racemic) |  |  |  |  | Stability [4]: Stable; Stability [6]: Stable
CC(OC(=O)N[C@@H](CCCNC(=N)N[N+](=O)[O-])CNc1ccccc1)OC(=O)C(C)(C)C (single isomer, unassigned; diastereomer 1) |  |  |  |  | t1/2 [8]: 10 min
CC(OC(=O)N[C@@H](CCCNC(=N)N[N+](=O)[O-])CNc1ccccc1)OC(=O)C(C)(C)C (single isomer, unassigned; diastereomer 2) |  |  |  |  | Stability [9]: Unstable; Stability [6]: Unstable; t1/2 [8]: 30 min

More lines, main results first:

concentration [1] | Kp [2] | concentration [3] | remaining at 40 min [5] | Structure (SMILES) | also measured
18 nM | 0.015 | 1210 nM | > 80% | COC(=O)N(CCO[C@H]1CNC[C@H]1Cc1cc(C)cc(N)n1)CCc1cccc(F)c1 (racemic) | 
9 nM | 0.018 | 490 nM | > 60% | Cc1cc(N)nc(C[C@@H]2CNC[C@@H]2OCCN(CCc2cccc(F)c2)C(=O)OCc2ccccc2)c1 (racemic) | 
39 nM | 0.008 | 4600 nM | > 80% | CC(=O)N(CCO[C@H]1CNC[C@H]1Cc1cc(C)cc(N)n1)CCc1cccc(F)c1 (racemic) | 
73 nM | 0.046 | 1600 nM |  | Cc1cc(N)nc(C[C@@H]2CNC[C@@H]2OCCNCCc2cccc(F)c2)c1 (racemic) | Activity [7]: Non-toxic
